Compounds with a hit are over-represented: about 2.1% of the library has one in this group of screens.
APJ agonist: activates the human apelin receptor APJ | 330,000 compounds, 0.11% hits | CHO-K1 APJ PathHunter beta-arrestin, luminescence; 0% DMSO wells, 100% apelin | activation, % at 20 µM | P35414;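 active = activation more than six SD over the plate average, tested at 20 µM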;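 note: 0% = DMSO alone and 100% = apelin-13 at 10 nM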
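Assay system: engineered CHO-K1 APJ arrestin reporter cells; Amount: 1000 CHO-K1 reporter cells seeded per well; Dosing: one dose, 20 µM compound, 1% DMSO; Times: compound stimulation 90 min at 25 °C, detection 60 min; Measured by: luminescent beta-gal fragment complementation, chemiluminescent substrate; Read-out: APJ–arrestin association signal; Controls: DMSO vs Apelin-13 10 nM.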
CCR6 antagonist: antagonists of human CCR6 receptor; P51684; CHO-K1 CCR6 PathHunter beta-arrestin, luminescence, CCL20-stimulated; inhibition, % at 20 µM; 340,000 compounds, 0.49% hits; AID 493098;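 active = compounds whose inhibition of the agonist-driven luminescence signal at 20 µM reaches about 50%, limit read from the data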;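 note: cells stimulated with CCL20 at 14 nM final; plate controls were DMSO with CCL20 for no effect and DMSO without agonist for full effect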
m5-HT2A agonist: activates the mouse 5-HT2A serotonin receptor | AID 624169 | 360,000 compounds, 0.66% hits | activation, % at 7.6 µM | CHO-K1 mHTR2A beta-arrestin complementation, luminescence; percent of 30 µM serotonin response | P35363;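 active = activation above a run cutoff, the mean activation of all tested compounds plus 3 SD, cut at about 14% in these data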;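 note: 0% = plate median of compound wells and 100% = 30 µM serotonin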
Target sequence (P35363 whole entry, looked up): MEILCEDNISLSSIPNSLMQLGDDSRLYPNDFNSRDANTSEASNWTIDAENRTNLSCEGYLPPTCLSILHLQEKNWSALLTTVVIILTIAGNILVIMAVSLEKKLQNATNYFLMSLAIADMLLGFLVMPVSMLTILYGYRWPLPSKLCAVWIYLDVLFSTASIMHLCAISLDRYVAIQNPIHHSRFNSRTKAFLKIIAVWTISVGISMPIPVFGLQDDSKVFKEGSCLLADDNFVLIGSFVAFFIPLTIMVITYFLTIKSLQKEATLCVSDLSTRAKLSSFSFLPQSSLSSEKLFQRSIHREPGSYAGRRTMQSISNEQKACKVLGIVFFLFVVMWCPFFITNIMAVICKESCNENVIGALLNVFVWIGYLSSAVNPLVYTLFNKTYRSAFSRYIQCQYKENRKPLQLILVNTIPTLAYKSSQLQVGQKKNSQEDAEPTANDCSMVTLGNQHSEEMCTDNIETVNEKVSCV
EBI2 block: EBI2 (human) antagonism. inhibition, % at 5 µM. EBI2 beta-arrestin recruitment, luminescence, 7a,25-OHC stimulated. P32249. 360,000 compounds, 0.81% hits; in the data active = inhibition above about 38%;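 note: enzyme fragment complementation signal reports receptor beta-arrestin coupling in cells; 0% = agonist plus DMSO wells and 100% = wells without agonist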
APJ antag: APJ receptor antagonism | P35414 | CHO-K1 APJ beta-arrestin complementation, luminescence | inhibition, % at 20 µM | 330,000 compounds, 0.32% hits;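 active = inhibition above about 40% at 20 µM, limit read from the data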;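 note: cells challenged with 10 nM apelin-13 agonist together with compound; plate controls were apelin-13 plus DMSO wells for no effect and DMSO wells lacking apelin-13 for full effect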
CXCR6 inh: CXCR6 (human) receptor inhibition | O00574 | AID 602244 | 360,000 compounds, 0.36% hits | CHO-K1 PathHunter CXCR6 beta-arrestin, luminescence | inhibition, % at 20 µM; in the data active = inhibition above about 34%, passing the limit was not always enough;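 note: antagonist mode with CXCL16 agonist at 10 nM final; 0% = 10 nM CXCL16 with DMSO and 100% = unstimulated wells without agonist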
APJ antag confirm: APJ receptor antagonism confirmation. shares compounds with APJ antag. APJ beta-arrestin recruitment, luminescence, antagonist mode. inhibition, % at 20 µM. 950 compounds, 66% hits; in the data active = inhibition above about 50%
* marks the source's active call; other numbers are inactive results; nt = no result given.

SMILES	APJ agonist	CCR6 antagonist	m5-HT2A agonist	EBI2 block	APJ antag	CXCR6 inh	APJ antag confirm
COC(CNC(=O)c1cccnc1)OC	-1	18	3	-12	-6	3	nt
CCCCCc1ccc(-c2cn(Cc3ccc(C(=O)c4ccccc4)cc3)nn2)cc1	0	-3	-1	-10	-5	-4	nt
O=C(Sc1cccc2cccnc12)c1ccccc1Br	-5	nt	-11	49*	52*	35	85*
Cc1ccc(S(=O)(=O)Nc2nc3ccccc3nc2Nc2cccc(S(=O)(=O)N3CCCC3)c2)cc1	-1	2	5	-18	74*	7	1
CCc1ccc(N2CC(C(=O)Nc3nnc(CC)s3)CC2=O)cc1 (centres undefined)	-2	3	3	-2	62*	-7	25
FC(F)(F)c1cccc(Sc2nc(-c3ccccc3)nnc2C(F)(F)F)c1	-5	46	7	16	43*	46*	91*
CCC1(c2ccc(F)cc2)NC(=O)N(CC(=O)Nc2ccccc2Cl)C1=O (centres undefined)	3	2	7	-5	-9	-2	nt
CCOC(=O)c1cn2nc(Oc3cccc(C(F)(F)F)c3)ccc2n1	-4	-2	-1	6	-7	7	nt
Cc1ncc(CO)c(/C=N/Nc2ccc(C(F)(F)F)cn2)c1O	-12	69*	-18	11	63*	48*	89*
Cc1ccc2c(c1)C(=O)C(=O)N2CC(=O)OC(C)C	-2	19	2	5	-3	10	nt
CC1(C)CC(=O)C(C=Nc2ccc(O)c(N=CC3=C(O)CC(C)(C)CC3=O)c2)=C(O)C1	0	-14	2	-3	-11	22	nt
COc1cccc(NC(=O)N2CCc3nc(Nc4cc(Cl)cc(Cl)c4)ncc3C2)c1	nt	nt	0	24	nt	-3	nt
CC(C)(C)OC(=O)C[C@@H]1C/C=C\C[C@H](CC(=O)N(CCO)Cc2ccccc2)C(=O)NC[C@@H](c2ccccc2)OC1=O	-9	56*	-29	23	54*	56*	100*
COc1cccc(NC(=O)CSc2nnc(-c3cc(C)[nH]n3)n2N)c1	-2	5	2	10	42*	-9	1
O=C(Cc1ccc(S(=O)(=O)N2CCOCC2)s1)Nc1ccccc1Br	2	-2	-3	8	-21	-12	nt
O=C1CN(C(=O)c2ccc(Cl)c([N+](=O)[O-])c2)c2ccccc2N1	-1	4	5	-16	41*	3	-8
CNS(=O)(=O)c1cccc(C(=O)OCC(=O)c2cc3ccccc3o2)c1	-11	73*	-7	13	81*	43*	69*
C=C[C@H]1CN2CC[C@H]1C[C@H]2[C@H](O)c1ccnc2ccc(OC)cc12	0	-2	1	14	8	1	nt
COc1ccc2c(c1)[C@H]1[C@H](CO2)[C@H](c2ccccc2)[C@]2(C)C(=O)N[C@@H](C)C(=O)N12	-9	nt	nt	nt	42*	nt	47
O=C(O)CCNC(=O)c1ccc(N=Nc2ccc(O)c(C(=O)O)c2)cc1	-5	nt	nt	nt	18	nt	nt
CNS(=O)(=O)c1cccc(C(=O)OCC(=O)c2ccc(S(=O)(=O)N3CCCCC3)cc2)c1	-22	53*	-1	19	62*	34	60*
COc1cc(OC)c(OC)cc1CNC(=O)c1cc(S(=O)(=O)N2CCOCC2)ccc1F	-1	4	5	-2	5	-6	nt
Cc1cc(NC(=O)c2ccc(F)cc2F)n(-c2nc3ccccc3[nH]2)n1	-5	-2	7	0	43*	-13	9
COc1ccc(N2C(=O)C3CCCN3C2c2ccc(C)o2)cc1 (centres undefined)	-1	9	-1	-1	18	-5	nt
COCCN(C(=O)c1csnn1)C(C(=O)NC1CCCC1)c1ccccc1F (centres undefined)	1	6	2	-1	53*	6	25
COc1ccc(NC2(c3ccc(Cl)cc3)C(=O)c3ccccc3C2=O)cc1	-9	74*	-5	-3	62*	33	73*

Screens deposited in PubChem BioAssay by several laboratories.
